Source: ChEMBL document CHEMBL1125212, “Dual-action cephalosporins: cephalosporin 3'-quinolone carbamates” (J Med Chem, 1991)
≈ marks a conversion by molar mass, not a printed value.

Experiments:
Citrobacter freundii = experiment: The compound was tested in vitro for minimum inhibitory concentration against Citrobacter Freundii BS-16; assay type: functional
Procedure, shortened: (§1)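 Agar dilution on Mueller-Hinton agar using 2-fold serial dilutions, giving final 128 to 0.0156 μg/mL (extended to 0.000977 μg/mL where needed). Inoculum was overnight broth culture diluted 100-fold, about 3×10^4 CFU/spot, applied by replicator. MIC read after overnight incubation at 36 °C.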

Escherichia coli [1] = experiment: The compound was tested in vitro for minimum inhibitory concentration against Escherichia coli ATCC 25922; assay type: functional; procedure, shortened: as §1
Escherichia coli [2] = experiment: Minimum inhibitory concentration required to inhibit the activity of Escherichia coli ATCC 25922; assay type: functional; procedure, shortened: as §1
Escherichia coli [3] = experiment: Minimum inhibitory concentration required to inhibit the activity of Escherichia coli UB1005; assay type: functional; procedure, shortened: as §1
Escherichia coli [4] = experiment: Minimum inhibitory concentration for inhibition of [14C]- Pen G binding to Escherichia coli UB1005; assay type: functional
Procedure, shortened: (§2)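 Membranes from sonicated E. coli UB1005 were solubilized. Binding to penicillin-binding proteins was measured as inhibition of [14C]penicillin G binding.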

Escherichia coli [5] = experiment: The compound was tested in vitro for minimum inhibitory concentration against Escherichia coli 257; assay type: functional; procedure, shortened: as §1
Enterococcus faecalis = experiment: The compound was tested in vitro for minimum inhibitory concentration against Enterococcus faecalis ATCC 29212; assay type: functional; procedure, shortened: as §1
Escherichia coli [6] = experiment: The compound was tested in vitro for minimum inhibitory concentration against Escherichia coli TEM-1; assay type: functional; procedure, shortened: as §1
Enterobacter cloacae = experiment: The compound was tested in vitro for minimum inhibitory concentration against Enterobacter cloacae P99; assay type: functional
Escherichia coli [7] = experiment: Inhibitory activity on replicative DNA biosynthesis in Escherichia coli H560 (permeabilised cells); assay type: functional, organism-based
Procedure, shortened: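 E. coli H560 cells permeabilized with toluene. ATP-dependent incorporation of [3H]thymidine into trichloroacetic acid-insoluble material was measured. IC50 taken as the concentration giving 50% inhibition.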

Micrococcus luteus = experiment: The compound was tested in vitro for minimum inhibitory concentration against Micrococcus luteus ATCC 9341; assay type: functional; procedure, shortened: as §1
Proteus mirabilis = experiment: The compound was tested in vitro for minimum inhibitory concentration against Proteus mirabilis 90; assay type: functional
Procedure, shortened: (§3)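 Proteus MICs by agar dilution on Mueller-Hinton medium containing 3% agar. Serial 2-fold dilutions gave final 128 to 0.0156 μg/mL (further to 0.000977 μg/mL). Inoculum was overnight broth diluted 100-fold, about 3×10^4 CFU/spot. Plates read after overnight incubation at 36 °C.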

Pseudomonas aeruginosa [8] = experiment: The compound was tested in vitro for minimum inhibitory concentration against Pseudomonas aeruginosa 18S/H; assay type: functional; procedure, shortened: as §1
Escherichia coli [9] = experiment: The compound was evaluated for the inhibition of [14C]- Pen G binding to Escherichia coli UB1005 penicillin-binding protein 1a 90 kDa.; procedure, shortened: as §2
Escherichia coli [10] = experiment: The compound was evaluated for the inhibition of [14C]- Pen G binding to Escherichia coli UB1005 penicillin-binding protein 1b 90 kDa.; procedure, shortened: as §2
Escherichia coli [11] = experiment: The compound was evaluated for the inhibition of [14C]- Pen G binding to Escherichia coli UB1005 penicillin-binding protein 2 66 kDa.; procedure, shortened: as §2
Escherichia coli [12] = experiment: The compound was evaluated for the inhibition of [14C]- Pen G binding to Escherichia coli UB1005 penicillin-binding protein 3 60 kDa.; procedure, shortened: as §2
Pseudomonas aeruginosa [13] = experiment: The compound was tested in vitro for minimum inhibitory concentration against Pseudomonas aeruginosa 8780; assay type: functional; procedure, shortened: as §1
Proteus vulgaris = experiment: The compound was tested in vitro for minimum inhibitory concentration against Proteus vulgaris 1028 BC; assay type: functional; procedure, shortened: as §3
Staphylococcus aureus [14] = experiment: The compound was tested in vitro for minimum inhibitory concentration against Staphylococcus aureus 67-0; assay type: functional; procedure, shortened: as §1
Staphylococcus aureus [15] = experiment: The compound was tested in vitro for minimum inhibitory concentration against Staphylococcus aureus 753; assay type: functional; procedure, shortened: as §1
Streptococcus pyogenes = experiment: The compound was tested in vitro for minimum inhibitory concentration against Streptococcus pyogenes; assay type: functional
Procedure, shortened: (§4)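 Streptococci tested by agar dilution on brain heart infusion agar with 20 units/mL bovine liver catalase. Final drug range 128 to 0.0156 μg/mL by 2-fold steps, extended to 0.000977 μg/mL when required. Inoculum about 3×10^4 CFU/spot from overnight broth diluted 100-fold. MIC after overnight incubation at 36 °C.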

Serratia marcescens = experiment: The compound was tested in vitro for minimum inhibitory concentration against Serratia marcescens 1071; assay type: functional; procedure, shortened: as §1
Streptococcus pneumoniae = experiment: The compound was tested in vitro for minimum inhibitory concentration against Streptococcus pneumoniae 6301; assay type: functional; procedure, shortened: as §4
Staphylococcus aureus [16] = experiment: The compound was tested in vitro for minimum inhibitory concentration against Staphylococcus aureus smith; assay type: functional; procedure, shortened: as §1
Klebsiella pneumoniae = experiment: The compound was tested in vitro for minimum inhibitory concentration against Klebsiella pneumoniae A; assay type: functional; procedure, shortened: as §1

| MIC (Citrobacter freundii) [µg/mL] | MIC (Escherichia coli [1]) [µg/mL] | MIC (Escherichia coli [2]) [µg/mL] | MIC (Escherichia coli [3]) [µg/mL] | MIC (Escherichia coli [4]) [µg/mL] | MIC (Escherichia coli [5]) [µg/mL] | MIC (Enterococcus faecalis) [µg/mL] | MIC (Escherichia coli [6]) [µg/mL] | MIC (Enterobacter cloacae) [µg/mL] | IC50 (Escherichia coli [7]) [µg/mL] | MIC (Micrococcus luteus) [µg/mL] | MIC (Proteus mirabilis) [µg/mL] | MIC (Pseudomonas aeruginosa [8]) [µg/mL] | Inhibitory concentration (Escherichia coli [9]) [µg/mL] | Inhibitory concentration (Escherichia coli [10]) [µg/mL] | Inhibitory concentration (Escherichia coli [11]) [µg/mL] | Inhibitory concentration (Escherichia coli [12]) [µg/mL] | MIC (Pseudomonas aeruginosa [13]) [µg/mL] | MIC (Proteus vulgaris) [µg/mL] | MIC (Staphylococcus aureus [14]) [µg/mL] | also measured | Compound |
| --- | --- | --- | --- | --- | --- | --- | --- | --- | --- | --- | --- | --- | --- | --- | --- | --- | --- | --- | --- | --- | --- |
| 0.125 (≈ 0.148 µM) | 0.063 (≈ 0.0747 µM) | 0.06 (≈ 0.0712 µM) | 1 (≈ 1.19 µM) | 1 (≈ 1.19 µM) | 0.063 (≈ 0.0747 µM) | 1 (≈ 1.19 µM) | 0.063 (≈ 0.0747 µM) | 0.63 (≈ 0.747 µM) | 2 (≈ 2.37 µM) | 1 (≈ 1.19 µM) | 0.25 (≈ 0.297 µM) | 1 (≈ 1.19 µM) | 100 | 10 | > 100 | < 0.1 | 1 (≈ 1.19 µM) | 0.125 (≈ 0.148 µM) | 4 (≈ 4.75 µM) | MIC (Staphylococcus aureus [15]): 4 µg/mL (≈ 4.75 µM); MIC (Streptococcus pyogenes): 0.25 µg/mL (≈ 0.297 µM); MIC (Serratia marcescens): 0.5 µg/mL (≈ 0.593 µM); MIC (Streptococcus pneumoniae): 0.25 µg/mL (≈ 0.297 µM); MIC (Staphylococcus aureus [16]): 1 µg/mL (≈ 1.19 µM); MIC (Klebsiella pneumoniae): 0.25 µg/mL (≈ 0.297 µM) | CC(C)(O/N=C(\C(=O)N[C@@H]1C(=O)N2C(C(=O)O)=C(COC(=O)N3CCN(c4cc5c(cc4F)c(=O)c(C(=O)O)cn5C4CC4)CC3)CS[C@H]12)c1csc(N)n1)C(=O)O |
| 0.063 (≈ 0.0873 µM) | 0.063 (≈ 0.0873 µM) | 0.06 (≈ 0.0831 µM) | 2 (≈ 2.77 µM) | 2 (≈ 2.77 µM) | 0.063 (≈ 0.0873 µM) | 4 (≈ 5.54 µM) | 0.063 (≈ 0.0873 µM) | 0.031 (≈ 0.043 µM) | 4.2 (≈ 5.82 µM) | 0.031 (≈ 0.043 µM) | 0.125 (≈ 0.173 µM) | 0.5 (≈ 0.693 µM) | > 100 | > 100 | > 100 | > 100 | 1 (≈ 1.39 µM) | 0.125 (≈ 0.173 µM) | 4 (≈ 5.54 µM) | MIC (Staphylococcus aureus [15]): 4 µg/mL (≈ 5.54 µM); MIC (Streptococcus pyogenes): 0.031 µg/mL (≈ 0.043 µM); MIC (Serratia marcescens): 0.25 µg/mL (≈ 0.346 µM); MIC (Streptococcus pneumoniae): 0.031 µg/mL (≈ 0.043 µM); MIC (Staphylococcus aureus [16]): 0.25 µg/mL (≈ 0.346 µM); MIC (Klebsiella pneumoniae): 0.25 µg/mL (≈ 0.346 µM) | O=C(COc1ccccc1)N[C@@H]1C(=O)N2C(C(=O)O)=C(COC(=O)N3CCN(c4cc5c(cc4F)c(=O)c(C(=O)O)cn5C4CC4)CC3)CS[C@H]12 |
| 0.125 (≈ 0.153 µM) | 0.031 (≈ 0.038 µM) | 0.03 (≈ 0.0368 µM) | 1 (≈ 1.23 µM) | 1 (≈ 1.23 µM) | 0.031 (≈ 0.038 µM) | 1 (≈ 1.23 µM) | 0.063 (≈ 0.0773 µM) | 0.063 (≈ 0.0773 µM) | 1.7 (≈ 2.09 µM) | 0.5 (≈ 0.614 µM) | 0.125 (≈ 0.153 µM) | 1 (≈ 1.23 µM) | 100 | 10 | > 100 | < 0.1 | 1 (≈ 1.23 µM) | 0.125 (≈ 0.153 µM) | 4 (≈ 4.91 µM) | MIC (Staphylococcus aureus [15]): 4 µg/mL (≈ 4.91 µM); MIC (Streptococcus pyogenes): 0.063 µg/mL (≈ 0.0773 µM); MIC (Serratia marcescens): 0.25 µg/mL (≈ 0.307 µM); MIC (Streptococcus pneumoniae): 0.125 µg/mL (≈ 0.153 µM); MIC (Staphylococcus aureus [16]): 0.5 µg/mL (≈ 0.614 µM); MIC (Klebsiella pneumoniae): 0.125 µg/mL (≈ 0.153 µM) | Nc1nc(/C(=N/OCC(=O)O)C(=O)N[C@@H]2C(=O)N3C(C(=O)O)=C(COC(=O)N4CCN(c5cc6c(cc5F)c(=O)c(C(=O)O)cn6C5CC5)CC4)CS[C@H]23)cs1 |
